These results are taken from PMC7597899 (Chemical Science, 2020).

The data set can be described thus: Acidity. In kind it is physicochemical. The following applies: aqueous 0.15 M KCl, with or without methanol cosolvent. Put shortly:
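Potentiometric titrations in 0.15 M KCl, titrated with 0.5 M HCl and KOH over pH 2.0–12.0. Samples were ≤0.5 mg and run in triplicate. Standard deviation came from fitting all three replicates. For water-insoluble compounds, methanol was added and the apparent psKa was extrapolated to aqueous pKa by the Yasuda–Shedlovsky procedure.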

In turn, `CONC(=O)c1n[nH]c2ccccc12` [Compound 1a, O-methyl indazole-3-hydroxamic acid] had a pKa of 8.43. The figure for `CONC(=O)c1nc2ccccc2[nH]1` [Compound 2a, O-methyl benzimidazole-2-hydroxamic acid] is 7.21; for `CONC(=O)c1nc2ccccc2s1` [Compound 4a, O-methyl benzothiazole-2-hydroxamic acid] it is 6.34. `CONC(=O)c1nsc2ccccc12` [Compound 3a, O-Methyl 1,2-benzisothiazole-3-hydroxamic acid] showed a pKa of 7.44.
